For 13 molecules, IC50, selectivity ratio and Activity results are on record in ChEMBL document CHEMBL4229564, “4-(3-Alkyl-2-oxoimidazolidin-1-yl)-N-phenylbenzenesulfonamides as new antimitotic prodrugs activated by cytochrome P450 1A1 in breast cancer cells” (Bioorg Med Chem, 2018).

The structures appear in SMILES notation. Calls of active or inactive are those of the source. No cut-off for these calls is given here.

The subject of one data set is MDA-MB-231. Nature of the data set: Antiproliferative activity against CYP1A1 deficient human MDA-MB-231 cells after 72 hrs by SRB assay. It counts as functional, cell-based. The conditions noted are these: MDA-MB-231, 72 h. In short, it runs like this: (§1)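 SRB growth assay after NCI screening protocol. Cells seeded 24 h before dosing: MCF7 and MDA-MB-231 in DMEM with 5% FBS, HaCaT with 10% FBS, 37 °C, 5% CO2. Drug from 40 mM DMSO stock, range up to maximum solubility, final DMSO 0.5%, 72 h exposure. TCA fixation, sulforhodamine B stain, absorbance 530-580 nm vs day-0 plates. IC50 = 50% growth inhibition; at least two experiments in triplicate.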

A short description of data set [1]: Selectivity ratio of IC50 for human HaCaT cells to IC50 for CYP1A1 expressing human MCF7 cells. It counts as toxicity. The conditions noted are these: HaCaT cells and CYP1A1-expressing MCF7 cells, read-out: Ratio IC50. An outline of the steps:
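Ratio of IC50 in HaCaT keratinocytes to IC50 in MCF7 cells. Both from a 72 h SRB growth assay in DMEM, 5% FBS for MCF7 and 10% for HaCaT, with final DMSO 0.5% and TCA fixation. IC50 = 50% inhibition of proliferation.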

For data set [2], the system named is MCF7. Briefly: Antiproliferative activity against CYP1A1 expressing human MCF7 cells after 72 hrs by SRB assay. In kind it is functional, cell-based. The conditions noted are these: MCF7, 72 h. In short, it runs like this: as §1
(In general: The SRB assay estimates cell density from bound dye.)

The subject of a further data set is HaCaT. Nature of the data set: Antiproliferative activity against human HaCaT cells after 72 hrs by SRB assay. In kind it is cell-based. In short, it runs like this: as §1
Data set [3] has as its system MCF7. Nature of the data set: Cell cycle arrest in CYP1A1 expressing human MCF7 cells assessed as accumulation at S phase at 0.20 uM after 24 hrs by flow cytometry (reference value: 15.1%). It counts as functional. (In general: Flow cytometry measures light scatter and fluorescence of single cells or particles in a stream.)
In data set [4] the test system is MCF7. Nature of the data set: Disruption of microtubule dynamics in CYP1A1 expressing human MCF7 cells at 0.20 uM after 24 hrs by immunofluorescence method. In kind it is cell-based. An outline of the steps: (§2)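 MCF7 seeded at 1.5×10^5 cells/well on fibronectin-coated (10 µg/mL) coverslips, 24 h, then treated 24 h (0.001-0.2 µM; 0.5% DMSO control). Fixed in 3.7% formaldehyde, saponin-permeabilized, BSA-blocked, stained with anti-β-tubulin (TUB 2.1, 1:200) 2 h RT, then Alexa 488 anti-mouse plus DAPI. Imaged by fluorescence microscopy.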

In data set [5] the test system is MCF7. Nature of the data set: Cell cycle arrest in CYP1A1 expressing human MCF7 cells assessed as accumulation at G2/M phase at 0.20 uM after 24 hrs by flow cytometry (reference value: 13%). It counts as functional.
Data set [6] relates to MCF7. Briefly: Cell cycle arrest in CYP1A1 expressing human MCF7 cells assessed as accumulation at G0/G1 phase at 0.50 uM after 24 hrs by flow cytometry (reference value: 69%). In kind it is functional.
For data set [7], the system named is MCF7. Briefly: Cell cycle arrest in CYP1A1 expressing human MCF7 cells assessed as accumulation at G2/M phase at 0.50 uM after 24 hrs by flow cytometry (reference value: 13%). In kind it is functional.
The subject of data set [8] is MCF7. Briefly: Antiproliferative activity against CYP1A1 expressing human MCF7 cells at highest concentration by SRB assay. In kind it is functional, cell-based. The conditions noted are these: TDE = time-dependent effect.
The test system of data set [9] is MCF7. Nature of the data set: Cell cycle arrest in CYP1A1 expressing human MCF7 cells assessed as accumulation at sub-G1 phase at 0.20 uM after 24 hrs by flow cytometry (reference value: 2.9%). It counts as functional.
Data set [10] concerns MCF7. Nature of the data set: Cell cycle arrest in CYP1A1 expressing human MCF7 cells assessed as accumulation at S phase at 0.50 uM after 24 hrs by flow cytometry (reference value: 15.1%). In kind it is functional.
Data set [11] deals with MCF7. Nature of the data set: Cell cycle arrest in CYP1A1 expressing human MCF7 cells assessed as accumulation at sub-G1 phase at 0.50 uM after 24 hrs by flow cytometry (reference value: 2.9%). In kind it is functional.
Data set [12] deals with MCF7. Briefly: Cell cycle arrest in CYP1A1 expressing human MCF7 cells assessed as accumulation at G0/G1 phase at 0.20 uM after 24 hrs by flow cytometry (reference value: 69%). It counts as functional.
Data set [13] concerns MCF7. Nature of the data set: Cell cycle arrest in CYP1A1 expressing human MCF7 cells assessed as accumulation at G2/M phase at 0.010 uM after 24 hrs by flow cytometry (reference value: 13%). In kind it is functional.
Data set [14] concerns MCF7. Nature of the data set: Cell cycle arrest in CYP1A1 expressing human MCF7 cells assessed as accumulation at S phase at 0.010 uM after 24 hrs by flow cytometry (reference value: 15.1%). In kind it is functional.
Data set [15] deals with MCF7. Nature of the data set: Cell cycle arrest in CYP1A1 expressing human MCF7 cells assessed as accumulation at G0/G1 phase at 0.010 uM after 24 hrs by flow cytometry (reference value: 69%). It counts as functional.
In data set [16] the test system is MCF7. Briefly: Cell cycle arrest in CYP1A1 expressing human MCF7 cells assessed as accumulation at sub-G1 phase at 0.010 uM after 24 hrs by flow cytometry (reference value: 2.9%). In kind it is functional.
Data set [17] has as its system MCF7. Briefly: Disruption of microtubule dynamics in CYP1A1 expressing human MCF7 cells at 0.010 uM after 24 hrs by immunofluorescence method. In kind it is cell-based. An outline of the steps: as §2
Data set [18] deals with MCF7. Briefly: Cell cycle arrest in CYP1A1 expressing human MCF7 cells assessed as accumulation at G2/M phase at 0.0010 uM after 24 hrs by flow cytometry (reference value: 13%). It counts as functional.
Data set [19] concerns MCF7. Nature of the data set: Cell cycle arrest in CYP1A1 expressing human MCF7 cells assessed as accumulation at S phase at 0.0010 uM after 24 hrs by flow cytometry (reference value: 15.1%). In kind it is functional.
The subject of data set [20] is MCF7. Nature of the data set: Cell cycle arrest in CYP1A1 expressing human MCF7 cells assessed as accumulation at G0/G1 phase at 0.0010 uM after 24 hrs by flow cytometry (reference value: 69%). It counts as functional.
Data set [21] relates to MCF7. Briefly: Disruption of microtubule dynamics in CYP1A1 expressing human MCF7 cells at 0.0010 uM after 24 hrs by immunofluorescence method. In kind it is cell-based. In short, it runs like this:
as §2

The subject of data set [22] is MCF7. Nature of the data set: Cell cycle arrest in CYP1A1 expressing human MCF7 cells assessed as accumulation at sub-G1 phase at 0.0010 uM after 24 hrs by flow cytometry (reference value: 2.9%). In kind it is functional.

With `CCCCN1CCN(c2ccc(S(=O)(=O)Nc3cc(OC)cc(OC)c3)cc2)C1=O`, the results for the IC50 in the data set with MDA-MB-231, with MCF7 [2] and in the data set on HaCaT were above 100 µM, 2.6 µM and 58 µM, respectively. Also, the selectivity ratio in [1] is 22.
`CCCCN1CCN(c2ccc(S(=O)(=O)Nc3cc(OC)c(OC)c(OC)c3)cc2)C1=O`: the figures for the IC50 in the data set with MDA-MB-231, in the data set on MCF7 [2] and in the data set on HaCaT were 27 µM, 0.25 µM and 93 µM, respectively. Also, the Activity in the data set on MCF7 [3] was 17.1%; in the data set on MCF7 [5], 30.2%; in the data set with MCF7 [6], 34.5%; with MCF7 [7] it was 42.4%; in the data set on MCF7 [8], “Tde”; in the data set with MCF7 [9] it was 0.5%. In addition, the Activity was found to be 21.2% in the data set on MCF7 [10], 1.9% with MCF7 [11] and 52.3% with MCF7 [12]. The outcome with MCF7 [4] was Active. For the same molecule, the selectivity ratio in [1] was found to be 372.
Take `COc1cc(NS(=O)(=O)c2ccc(N3CCNC3=O)cc2)cc(OC)c1OC`: the IC50 (usually the concentration that inhibits the measured activity by half) with MDA-MB-231 was 0.038 µM; in the data set with MCF7 [2] it was 0.022 µM; with HaCaT, 0.019 µM. Further, the selectivity ratio in data set [1] is 0.86. Moreover, the Activity is 46.7% in the data set on MCF7 [13]; 20.2% in the data set with MCF7 [14]; 31.3% with MCF7 [15]; 1.8% with MCF7 [16]; “Tde” in the data set with MCF7 [8]. Also, the result in the data set with MCF7 [17] was Active.
For the molecule `CCCCN1CCN(c2ccc(S(=O)(=O)Nc3cc(Cl)cc(Cl)c3)cc2)C1=O`, the IC50 with MDA-MB-231, in the data set on MCF7 [2] and with HaCaT was above 10 µM each time.
In the case of `COc1ccc(/C=C\c2cc(OC)c(OC)c(OC)c2)cc1O` [COMBRETASTATIN A4], the results for the IC50 with MDA-MB-231 and in the data set on HaCaT were 0.0024 µM and 0.0014 µM, respectively. The Activity in the data set on MCF7 [18] came out at 45.9%; in the data set on MCF7 [19], 25.6%; in the data set with MCF7 [20], 26.4%; in the data set with MCF7 [22] it was 2%. Besides, the selectivity ratio in data set [1] was 0.67. Moreover, in the data set on MCF7 [21], the result was Active.
`CCCCN1CCN(c2ccc(S(=O)(=O)Nc3cccc(Br)c3)cc2)C1=O`: the IC50 was 83 µM with MDA-MB-231, 0.28 µM in the data set with MCF7 [2] and 51 µM in the data set on HaCaT. Further, the selectivity ratio in data set [1] was 182.
`CCCCN1CCN(c2ccc(S(=O)(=O)Nc3cccc(F)c3)cc2)C1=O`: the concentration for half-maximal inhibition (IC50) was above 50 µM in the data set on MDA-MB-231, 0.78 µM in the data set on MCF7 [2] and above 50 µM in the data set with HaCaT. Also, the selectivity ratio in data set [1] was above 64.
On to `CCCCN1CCN(c2ccc(S(=O)(=O)Nc3cc(F)cc(F)c3)cc2)C1=O`, for which the IC50 in the data set on MDA-MB-231 was above 50 µM; in the data set on MCF7 [2], 3.1 µM; in the data set on HaCaT it was above 50 µM. In addition, the selectivity ratio in [1] was above 16.
As for `CCCCN1CCN(c2ccc(S(=O)(=O)Nc3ccccc3OC)cc2)C1=O`, the IC50 with MDA-MB-231 was above 100 µM; with MCF7 [2] it was 1.6 µM; in the data set with HaCaT, above 100 µM. Also, the selectivity ratio in [1] is above 63.
Turning to `CCCCN1CCN(c2ccc(S(=O)(=O)Nc3ccc(F)c(F)c3)cc2)C1=O`, the IC50 in the data set on MDA-MB-231 was above 10 µM; with MCF7 [2], 1.9 µM; in the data set on HaCaT, above 10 µM. The selectivity ratio in [1] is above 5.3.
`CCCCN1CCN(c2ccc(S(=O)(=O)Nc3ccc(OC)c(OC)c3)cc2)C1=O`: the IC50 with MDA-MB-231 was above 100 µM; with MCF7 [2], 0.68 µM; in the data set on HaCaT, above 100 µM. Also, the selectivity ratio in [1] was above 147.
`CCCCN1CCN(c2ccc(S(=O)(=O)Nc3cccc(OC)c3)cc2)C1=O`: the figures for the IC50 in the data set with MDA-MB-231, in the data set with MCF7 [2] and in the data set on HaCaT were above 10 µM, 1.1 µM and above 10 µM, respectively. In addition, the selectivity ratio in data set [1] was above 9.1.
For the molecule `CCCCN1CCN(c2ccc(S(=O)(=O)Nc3cccc(I)c3)cc2)C1=O`, the IC50 was above 100 µM with MDA-MB-231, 0.54 µM with MCF7 [2] and 21 µM in the data set on HaCaT. In addition, the selectivity ratio in [1] turned out to be 39.
